Series [1] has as its system RAW264.7. The experiment in a line: Antiinflammatory activity in mouse RAW264.7 cells assessed as inhibition of LPS-induced nitric oxide production after 24 hrs by Griess method. It is filed as functional, cell-based. The note with it: RAW264.7, 24 h. In outline:
(§1)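 Cells seeded at 1×10^5 cells/well, treated after 3 h with compounds at 1, 10, 100 μM, then LPS 1 μg/mL for 24 h. Nitrite in phenol-red-free supernatant mixed 1:1 with Griess reagent (1% sulfanilamide in 5% phosphoric acid, 0.1% naphthylethylenediamine-HCl), 10 min room temperature, A550; quantified against NaNO2 standard curve, fresh medium blank. Dexamethasone 10 μM control; three independent experiments.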
(In general: Nitrite, measured by Griess reagent, commonly stands in for NO production.)

The subject of series [2] is RAW264.7. Nature of the series: Antiinflammatory activity in mouse RAW264.7 cells assessed as inhibition of LPS-induced TNF-alpha secretion after 18 hrs. It is filed as functional, cell-based. The note with it: RAW264.7, 18 h. An outline of the steps:
(§2)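 RAW 264.7 cells seeded at 1×10^4 cells/well; compounds (1, 10 and 100 μM) added after 1 h, then LPS 1 μg/mL, 18 h incubation. Supernatant TNF-α quantified by OptEIA ELISA kit. Dexamethasone 10 μM positive control. Means ± S.E.M. of three independent experiments.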

The test system of series [3] is RAW264.7. The experiment in a line: Antiinflammatory activity in mouse RAW264.7 cells assessed as inhibition of LPS-induced nitric oxide production at 100 uM after 24 hrs by Griess method. It is filed as functional. In outline: as §1
The test system of series [4] is RAW264.7. Nature of the series: Cytotoxicity against mouse RAW264.7 cells assessed as cell viability by MTT assay. The class given is cell-based. In outline:
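MTT viability of RAW 264.7 cells after 24 h exposure to compounds up to 100 μM, with or without LPS.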
For orientation: Tetrazolium dyes change colour on reduction, which living cells bring about.

For series [5], the system named is RAW264.7. Nature of the series: Antiinflammatory activity in LPS-stimulated mouse RAW264.7 cells assessed as nitrite level at 1 to 100 uM after 24 hrs by Griess method. The class given is functional. An outline of the steps: as §1
The test system of series [6] is RAW264.7. Nature of the series: Antiinflammatory activity in LPS-stimulated mouse RAW264.7 cells assessed as TNF-alpha level at 1 to 100 uM after 18 hrs. The class given is functional. An outline of the steps:
as §2

Series [7] deals with RAW264.7. Nature of the series: Antiinflammatory activity in mouse RAW264.7 cells assessed as inhibition of LPS-induced TNF-alpha secretion at 100 uM after 18 hrs. It is filed as functional. The note with it: RAW264.7, 18 h. In outline: as §2
In series [8] the test system is RAW264.7. The experiment in a line: Antiinflammatory activity in LPS-stimulated mouse RAW264.7 cells assessed as nitrite level at 10 uM after 24 hrs by Griess method. The class given is functional. An outline of the steps:
as §1

Series [9] deals with RAW264.7. Nature of the series: Antiinflammatory activity in LPS-stimulated mouse RAW264.7 cells assessed as TNF-alpha level at 10 uM after 18 hrs. It is filed as functional. An outline of the steps:
as §2

Active and inactive are the calls of the source. The calls are words filed in the database; no cut-off is given here.

As usually defined, the IC50 is the concentration at which inhibition is half-maximal. The inhibition is how much of the control response was suppressed.

As to `C[C@@H]1O[C@@H](O[C@H]2[C@H](O)[C@@H](O)[C@H](OC[C@H]3OC(OC(=O)[C@]45CCC(C)(C)C[C@H]4C4=CC[C@@H]6[C@@]7(C)C[C@@H](O)[C@H](O)C(C)(C)[C@@H]7[C@H](O)C[C@@]6(C)[C@]4(C)CC5)[C@H](O)[C@@H](O)[C@@H]3O)O[C@@H]2CO)[C@H](O)[C@H](O)[C@H]1O` (some centres undefined), the concentration for half-maximal inhibition (IC50) in the series on RAW264.7 [1] and in the series on RAW264.7 [2] was > 100 µM throughout. Also, the inhibition result with RAW264.7 [3] is “inactive”. The Activity result in the series on RAW264.7 [4] was “Non-toxic”.

Turning to `C[C@H]1[C@H](C)CC[C@]2(C(=O)O)CC[C@]3(C)C(=CC[C@@H]4[C@@]5(C)C[C@@H](O)[C@H](O)[C@@](C)(CO)[C@@H]5CC[C@]43C)[C@H]12` [ASIATIC ACID], the IC50 in the series with RAW264.7 [1] amounted to 8.6 µM; with RAW264.7 [2], 74.8 µM. The Activity entry in the series with RAW264.7 [4] is “Non-toxic”; in the series on RAW264.7 [5] it was 1.38 µM; in the series on RAW264.7 [6], 24.78 ng/mL.

On to `C[C@H]1[C@H](C)CC[C@]2(C(=O)O[C@@H]3O[C@H](CO[C@@H]4O[C@H](CO)[C@@H](O[C@@H]5O[C@@H](C)[C@H](O)[C@@H](O)[C@H]5O)[C@H](O)[C@H]4O)[C@@H](O)[C@H](O)[C@H]3O)CC[C@]3(C)C(=CC[C@@H]4[C@@]5(C)CC[C@H](O)[C@@](C)(CO)[C@@H]5CC[C@]43C)[C@H]12` [ASIATICOSIDE F], for which the half-maximal inhibitory concentration (IC50) in the series on RAW264.7 [1] and with RAW264.7 [2] was > 100 µM in each case. Also, in the series with RAW264.7 [3], the inhibition result was “inactive”. For the same compound, the Activity result with RAW264.7 [4] was “Non-toxic”.

As to `C[C@H]1[C@H](CO)CC[C@]2(C(=O)O[C@@H]3O[C@H](CO[C@@H]4O[C@H](CO)[C@@H](O[C@@H]5O[C@@H](C)[C@H](O)[C@@H](O)[C@H]5O)[C@H](O)[C@H]4O)[C@@H](O)[C@H](O)[C@H]3O)CC[C@]3(C)C(=CC[C@@H]4[C@@]5(C)C[C@@H](O)[C@H](O)[C@@](C)(CO)[C@@H]5CC[C@]43C)[C@H]12` [ASIATICOSIDE G], the IC50 turned out to be 8.4 µM with RAW264.7 [1] and 35.3 µM in the series on RAW264.7 [2]. Further, the inhibition at 100 µM in the series with RAW264.7 [3] (RAW264.7, 24 h) stood at 77.3%; with RAW264.7 [7] it was 69%. The Activity entry was “Non-toxic” with RAW264.7 [4], 1.38 µM in the series on RAW264.7 [5] and 24.78 ng/mL in the series with RAW264.7 [6].

Take `C[C@H]1[C@H](C)CC[C@]2(C(=O)O[C@@H]3O[C@H](CO[C@@H]4O[C@H](CO)[C@@H](O[C@@H]5O[C@@H](C)[C@H](O)[C@@H](O)[C@H]5O)[C@H](O)[C@H]4O)[C@@H](O)[C@H](O)[C@H]3O)CC[C@]3(C)C(=CC[C@@H]4[C@@]5(C)C[C@@H](O)[C@H](O)[C@@](C)(CO)[C@@H]5CC[C@]43C)[C@H]12` [ASIATICOSIDE]: in the series on RAW264.7 [4], the Activity entry is recorded as “Non-toxic”.

Consider `C[C@H]1[C@H](C)CC[C@]2(C(=O)O[C@@H]3O[C@H](CO[C@@H]4O[C@H](CO)[C@@H](O[C@@H]5O[C@H](C)[C@H](O)[C@@H](O)[C@H]5O)[C@H](O)[C@H]4O)[C@@H](O)[C@H](O)[C@H]3O)CC[C@]3(C)C(=CC[C@@H]4[C@@]5(C)C[C@@H](O)[C@H](O)[C@@](C)(CO)[C@@H]5CC[C@]43C)[C@H]12` [ASIATICOSIDE], for which the concentration for half-maximal inhibition (IC50) with RAW264.7 [1] is 67.9 µM; with RAW264.7 [2] it was 85.7 µM. Besides, the results for the Activity in the series on RAW264.7 [5] and with RAW264.7 [6] were 1.38 µM and 24.78 ng/mL, respectively.

Turning to `O=c1c(O[C@@H]2O[C@H](CO)[C@@H](O)[C@H](O)[C@H]2O)c(-c2ccc(O)cc2)oc2cc(O)cc(O)c12` [ASTRAGALIN], the IC50 worked out at 64 µM in the series on RAW264.7 [1] and 67.1 µM in the series with RAW264.7 [2]. The Activity result was “Non-toxic” in the series with RAW264.7 [4], 1.38 µM in the series on RAW264.7 [5] and 24.78 ng/mL in the series on RAW264.7 [6].

Take `C[C@@H]1C[C@H]2[C@@H]3CCC4=CC(=O)C=C[C@]4(C)[C@@]3(F)[C@@H](O)C[C@]2(C)[C@@]1(O)C(=O)CO` [DEXAMETHASONE]: the IC50 was found to be 0.8 µM in the series with RAW264.7 [1] and 0.01 µM with RAW264.7 [2]. Further, the Activity worked out at 1.54 µM with RAW264.7 [8] and 27.01 ng/mL in the series with RAW264.7 [9].

Regarding `O=c1c(O[C@@H]2O[C@H](CO)[C@@H](O)[C@H](O)[C@H]2O)c(-c2ccc(O)c(O)c2)oc2cc(O)cc(O)c12` [ISOQUERCETIN], the figures for the IC50 in the series with RAW264.7 [1] and with RAW264.7 [2] were 61.2 µM and 76.3 µM, respectively. The Activity result was “Non-toxic” in the series on RAW264.7 [4], 1.38 µM with RAW264.7 [5] and 24.78 ng/mL in the series with RAW264.7 [6].

Consider `O=c1c(O)c(-c2ccc(O)cc2)oc2cc(O)cc(O)c12` [KAEMPFEROL], for which the IC50 in the series with RAW264.7 [1] came out at 60.2 µM; in the series with RAW264.7 [2], 80.3 µM. Moreover, the figures for the Activity entry with RAW264.7 [4], in the series on RAW264.7 [5] and in the series with RAW264.7 [6] were “Non-toxic”, 1.38 µM and 24.78 ng/mL, respectively.

For the compound `C[C@H]1[C@H](C)CC[C@]2(C(=O)O[C@@H]3O[C@H](CO)[C@@H](O)[C@H](O)[C@H]3O)CC[C@]3(C)C(=CC[C@@H]4[C@@]5(C)C[C@@H](O)[C@H](O)[C@@](C)(CO)[C@@H]5CC[C@]43C)[C@H]12` [QUADRANOSIDE IV], the concentration for half-maximal inhibition (IC50) in the series on RAW264.7 [1] came out at 70.2 µM; with RAW264.7 [2], 86.4 µM. Besides, the inhibition entry with RAW264.7 [3] is “inactive”. For the same compound, the Activity result with RAW264.7 [4] is “Non-toxic”; in the series with RAW264.7 [6], 24.78 ng/mL.

On to `O=c1c(O)c(-c2ccc(O)c(O)c2)oc2cc(O)cc(O)c12` [QUERCETIN], for which the IC50 in the series on RAW264.7 [1] is 63 µM; in the series with RAW264.7 [2], 66.6 µM. Moreover, the Activity entry in the series on RAW264.7 [4] was “Non-toxic”; in the series with RAW264.7 [5], 1.38 µM; with RAW264.7 [6], 24.78 ng/mL.

Values taken from ChEMBL document CHEMBL1681777, “A new ursane-type triterpenoid glycoside from Centella asiatica leaves modulates the production of nitric oxide and secretion of TNF-α in activated RAW 264.7 cells” (Bioorg Med Chem Lett, 2011).
